Measurements as given in ChEMBL document CHEMBL5244270, “Selective Inhibitors of G2019S-LRRK2 Kinase Activity” (J Med Chem, 2020).

Columns and labels:
[1] = biological target: T1, Leucine-rich repeat serine/threonine-protein kinase 2 (Homo sapiens, UniProt Q5S007); assay: Inhibition of N-terminal GST-fused human wild type LRRK2 using fluorescein-labeled LRRKtide as substrate preincubated for 15 mins followed by substrate addition and measured after 1 hr by TR-FRET assay
Method in brief: (§1)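 Purified truncated LRRK2, WT or G2019S, at 2 nM nominal was preincubated with inhibitor for 15 min. LRRKtide (0.4 μM) and ATP (25 μM) were then added for 1 h. The reaction was stopped with 10 mM EDTA plus 2 nM Tb-anti-pLRRKtide antibody, and TR-FRET was read. IC50 is the geometric mean of at least two independent experiments.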

[2] = biological target: T2, Leucine-rich repeat serine/threonine-protein kinase 2 (Homo sapiens, UniProt Q5S007, G2019S); assay: Inhibition of N-terminal GST-fused human LRRK2 G2019S mutant using fluorescein-labeled LRRKtide as substrate preincubated for 15 mins followed by substrate addition and measured after 1 hr by TR-FRET assay; method in brief: as §1
T2 sequence (Q5S007 whole entry G2019S, the tested form may be a part): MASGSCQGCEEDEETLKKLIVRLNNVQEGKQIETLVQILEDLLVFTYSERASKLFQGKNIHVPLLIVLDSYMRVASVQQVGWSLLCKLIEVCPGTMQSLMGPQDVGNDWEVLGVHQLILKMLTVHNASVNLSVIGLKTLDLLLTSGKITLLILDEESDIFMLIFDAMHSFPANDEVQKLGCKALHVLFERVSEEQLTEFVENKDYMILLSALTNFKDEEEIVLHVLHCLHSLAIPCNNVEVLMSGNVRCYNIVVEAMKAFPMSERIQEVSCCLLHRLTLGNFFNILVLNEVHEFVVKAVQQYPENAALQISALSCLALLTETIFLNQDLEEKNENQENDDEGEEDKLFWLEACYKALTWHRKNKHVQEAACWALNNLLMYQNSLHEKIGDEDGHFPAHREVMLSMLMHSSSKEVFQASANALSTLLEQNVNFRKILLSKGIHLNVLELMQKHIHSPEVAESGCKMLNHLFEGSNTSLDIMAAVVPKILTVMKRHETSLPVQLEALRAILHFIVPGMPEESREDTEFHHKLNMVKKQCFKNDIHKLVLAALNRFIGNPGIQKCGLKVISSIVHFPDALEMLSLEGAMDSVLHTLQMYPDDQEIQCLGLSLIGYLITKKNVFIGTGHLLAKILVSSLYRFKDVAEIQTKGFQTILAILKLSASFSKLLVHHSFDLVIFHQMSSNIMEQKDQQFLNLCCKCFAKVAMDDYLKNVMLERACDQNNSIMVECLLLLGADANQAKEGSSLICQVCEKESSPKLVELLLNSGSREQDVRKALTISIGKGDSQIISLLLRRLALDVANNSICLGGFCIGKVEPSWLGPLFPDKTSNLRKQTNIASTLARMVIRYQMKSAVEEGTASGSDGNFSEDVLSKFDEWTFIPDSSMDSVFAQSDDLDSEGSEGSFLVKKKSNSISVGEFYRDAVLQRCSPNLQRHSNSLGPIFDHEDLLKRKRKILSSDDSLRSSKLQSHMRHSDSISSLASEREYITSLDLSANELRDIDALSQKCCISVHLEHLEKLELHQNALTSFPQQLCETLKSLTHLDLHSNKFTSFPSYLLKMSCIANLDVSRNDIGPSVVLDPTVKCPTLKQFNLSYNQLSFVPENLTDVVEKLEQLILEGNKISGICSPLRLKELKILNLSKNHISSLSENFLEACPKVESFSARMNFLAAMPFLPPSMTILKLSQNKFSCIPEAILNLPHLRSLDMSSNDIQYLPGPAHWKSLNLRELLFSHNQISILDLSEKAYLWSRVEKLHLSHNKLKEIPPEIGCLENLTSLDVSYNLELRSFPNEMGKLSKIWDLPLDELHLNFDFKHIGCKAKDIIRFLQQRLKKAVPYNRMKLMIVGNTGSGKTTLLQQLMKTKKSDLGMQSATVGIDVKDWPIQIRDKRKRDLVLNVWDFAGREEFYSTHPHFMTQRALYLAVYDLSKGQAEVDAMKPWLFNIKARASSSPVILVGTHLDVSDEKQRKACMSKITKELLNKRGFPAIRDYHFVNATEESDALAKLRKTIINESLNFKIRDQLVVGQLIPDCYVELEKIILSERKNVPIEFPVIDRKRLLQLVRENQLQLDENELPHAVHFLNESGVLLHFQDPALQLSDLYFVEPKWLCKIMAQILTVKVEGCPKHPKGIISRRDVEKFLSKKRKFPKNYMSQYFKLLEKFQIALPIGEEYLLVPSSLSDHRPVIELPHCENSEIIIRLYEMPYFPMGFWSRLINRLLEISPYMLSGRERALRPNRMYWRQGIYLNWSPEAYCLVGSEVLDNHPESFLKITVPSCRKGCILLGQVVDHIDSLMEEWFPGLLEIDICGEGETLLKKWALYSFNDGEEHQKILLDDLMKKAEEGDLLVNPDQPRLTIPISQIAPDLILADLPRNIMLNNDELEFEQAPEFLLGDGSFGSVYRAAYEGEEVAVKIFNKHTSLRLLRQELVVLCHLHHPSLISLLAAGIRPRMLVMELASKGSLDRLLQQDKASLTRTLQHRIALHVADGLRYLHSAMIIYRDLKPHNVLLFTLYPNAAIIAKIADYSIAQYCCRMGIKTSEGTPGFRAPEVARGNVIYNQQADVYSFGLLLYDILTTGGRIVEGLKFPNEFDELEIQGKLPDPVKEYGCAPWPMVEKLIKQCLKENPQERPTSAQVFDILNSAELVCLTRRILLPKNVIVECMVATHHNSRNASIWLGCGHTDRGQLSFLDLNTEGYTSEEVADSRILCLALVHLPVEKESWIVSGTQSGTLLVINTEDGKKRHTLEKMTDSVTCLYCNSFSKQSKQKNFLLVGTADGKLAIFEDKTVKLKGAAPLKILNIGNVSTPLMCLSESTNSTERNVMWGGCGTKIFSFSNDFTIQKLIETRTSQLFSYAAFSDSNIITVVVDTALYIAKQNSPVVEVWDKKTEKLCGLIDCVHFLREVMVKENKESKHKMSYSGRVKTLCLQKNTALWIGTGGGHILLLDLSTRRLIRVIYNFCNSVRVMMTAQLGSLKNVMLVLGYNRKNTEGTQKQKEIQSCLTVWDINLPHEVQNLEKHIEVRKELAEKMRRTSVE

[3] = species: Homo sapiens; assay: Selectivity ratio of IC50 for inhibition of N-terminal GST-fused human wild type LRRK2 to IC50 for inhibition of N-terminal GST-fused human […] mutant; method in brief: as §1
[4] = biological target: T1, Leucine-rich repeat serine/threonine-protein kinase 2; assay: Inhibition of human wild type LRRK2 expressed in HEK293 cells assessed as reduction in pSer935 phosphorylation incubated for 2 hrs by HTRF analysis; assay type: cell-based
Method in brief: (§2)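 Stably transfected HEK293 cells expressing human WT or G2019S LRRK2 were seeded at 5K/well in DMEM with 1% serum on poly-D-lysine plates. Inhibitor in DMSO was added for 2 h at 37 °C. pS935 was detected by an HTRF kit. IC50 is the geometric mean of at least two independent experiments.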

[5] = biological target: T2, Leucine-rich repeat serine/threonine-protein kinase 2; assay: Inhibition of human LRRK2 G2019S mutant expressed in HEK293 cells assessed as reduction in pSer935 phosphorylation incubated for 2 hrs by HTRF analysis; assay type: cell-based; method in brief: as §2
[6] = species: Homo sapiens; assay: Selectivity ratio of IC50 for inhibition of human wild type LRRK2 expressed in HEK293 cells to IC50 for inhibition of human LRRK2 G2019S mutant expressed in HEK293; assay type: cell-based
Method in brief: (§3)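 HEK293 cells stably expressing WT or G2019S LRRK2 (100 000/well, EMEM with 1% FBS) were dosed about 24 h after plating, for 2 h. They were lysed in 1% SDS Tris buffer with protease and phosphatase inhibitors, and lysates were heated at 65 °C for 10 min. pThr73-Rab10, total Rab10, pS935 and total LRRK2 were quantified by immunoblot. IC50 is the geometric mean of at least two independent experiments.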

[7] = biological target: T1, Leucine-rich repeat serine/threonine-protein kinase 2; assay: Inhibition of human wild type LRRK2 expressed in HEK293 cells assessed as reduction in pSer935 phosphorylation incubated for 2 hrs by immunoblotting analysis; assay type: cell-based; method in brief: as §3
[8] = biological target: T2, Leucine-rich repeat serine/threonine-protein kinase 2; assay: Inhibition of human LRRK2 G2019S mutant expressed in HEK293 cells assessed as reduction in pSer935 phosphorylation incubated for 2 hrs by immunoblotting analysis; assay type: cell-based; method in brief: as §3
[9] = species: Homo sapiens; assay: Selectivity ratio of IC50 for inhibition of human wild type LRRK2 expressed in HEK293 cells assessed as reduction in pSer935 phosphorylation to IC50 for inhibition of human LRRK2 G2019S mutant expressed in HEK293 cells assessed as reduction in pSer935 phosphorylation; assay type: cell-based; method in brief: as §2
[10] = biological target: T1, Leucine-rich repeat serine/threonine-protein kinase 2; assay: Inhibition of human wild type LRRK2 expressed in HEK293 cells assessed as reduction in pS1292 phosphorylation incubated for 2 hrs by MSD analysis; assay type: cell-based
Method in brief: (§4)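 HEK293 cells stably expressing WT or G2019S LRRK2 (30−50K/well, DMEM with 1% serum) were treated for 2 h at 37 °C and lysed with phosphatase inhibitors. LRRK2 was captured on anti-LRRK2-coated MSD plates overnight at 4 °C. Detection used rabbit anti-pS1292 (1:400) and Sulfo-Tag anti-rabbit, with an electrochemiluminescence read-out. IC50 is the geometric mean of at least two independent experiments.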

[11] = biological target: T2, Leucine-rich repeat serine/threonine-protein kinase 2; assay: Inhibition of human LRRK2 G2019S mutant expressed in HEK293 cells assessed as reduction in pS1292 phosphorylation incubated for 2 hrs by MSD analysis; assay type: cell-based; method in brief: as §4
[12] = species: Homo sapiens; assay: Selectivity ratio of IC50 for inhibition of human wild type LRRK2 expressed in HEK293 cells assessed as reduction in pS1292 phosphorylation to IC50 for inhibition of human LRRK2 G2019S mutant expressed in HEK293 cells assessed as reduction in pS1292 phosphorylation; assay type: cell-based; method in brief: as §4
[13] = biological target: T1, Leucine-rich repeat serine/threonine-protein kinase 2; assay: Inhibition human wild type LRRK2 expressed in human HEK293 assessed as Rab10 substrate phosphorylation at Threonine 73 residue incubated for 2 hrs by immunoblotting analysis; assay type: cell-based; method in brief: as §3
[14] = biological target: T2, Leucine-rich repeat serine/threonine-protein kinase 2; assay: Inhibition human LRRK2 G2019S mutant expressed in human HEK293 assessed as Rab10 substrate phosphorylation at Threonine 73 residue incubated for 2 hrs by immunoblotting analysis; assay type: cell-based; method in brief: as §3
[15] = species: Homo sapiens; assay: Selectivity ratio of IC50 for inhibition human wild type LRRK2 expressed in human HEK293 assessed as Rab10 substrate phosphorylation at Threonine 73 residue to IC50 for inhibition of human LRRK2 G2019S mutant expressed in human HEK293 assessed as Rab10 substrate phosphorylation at Threonine 73 residue; method in brief: as §3

T1 sequence (Q5S007 whole entry, the tested form may be a part): as the sequence (Q5S007 whole entry G2019S, the tested form may be a part) above, with S2019G counted along it

IC50 [1]	IC50 [2]	Ratio IC50 [3]	IC50 [4]	IC50 [5]	IC50 [7]	IC50 [8]	IC50 [10]	IC50 [11]	IC50 [13]	IC50 [14]	Ratio IC50 [15]	Structure (SMILES)	Ratio IC50 [6]	Ratio IC50 [9]	Ratio IC50 [12]
0.3 nM	< 0.2 nM	> 1.5	145 nM	1.1 nM	259 nM	1.5 nM	33.7 nM	1 nM	473 nM	4.7 nM	101	CC1=C(C(=O)Nc2ccc3[nH]nc(-c4ccnc(N5CCOCC5)c4)c3c2)C(C)(C)n2nnnc2N1C	132	173	34
6.6 nM	< 0.2 nM	> 33	1060 nM	3.1 nM	2090 nM	2.5 nM	117 nM	1.7 nM	3920 nM	11.4 nM	344	CC1=C(C(=O)Nc2ccc3[nH]nc(-c4ccccc4)c3c2)C(C)(C)n2nnnc2N1C	339	837	71
